Converted amounts (≈) assume the structure as drawn.

Holding throughout (type): functional
The test system of assay [1] is Culex pipiens pallens. Briefly: Insecticidal activity against Culex pipiens pallens (mosquito) fourth-instar larvae assessed as insect mortality measured 24 hr post compound exposure by dipping method. The conditions noted are these: for LC50: Culex pipiens, 24 h.
The subject of assay [2] is Culex pipiens pallens. The assay can be described thus: Potency index, ratio of LC50 for cypermethrin to LC50 for test compound against Culex pipiens pallens (mosquito) fourth-instar larvae assessed as insect mortality measured 24 hr post compound exposure by dipping method.
Assay [3] has as its system Mythimna separata. The assay can be described thus: Insecticidal activity against Mythimna separata (Oriental armyworm) grown on compound pre-treated corn leaves assessed as insect mortality measured 48 hr post compound exposure. In outline: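 Leaves on filter paper in Petri dishes dipped 5 s in test solutions (acetone, diluted with water) and air-dried, then infested with 10 third-instar larvae; concentrations 500.0 down to 0.25 mg L-1; triplicate per concentration; 26 ± 1 °C, 70 ± 10% RH; percentage mortality at 48 h.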

What is called LC50 is the concentration that kills 50% of the test population. As for `CC1(C)[C@H](/C=C/Cl)[C@H]1CC(=O)OCc1c(F)c(F)cc(F)c1F` (relative stereo), in assay [1], the LC95 is recorded as 0.358 mg/L (≈ 1.02 µM) and the LC50 is 0.249 µg/mL (≈ 0.71 µM). In addition, the RatioLC50 in assay [2] is listed as 4.3.
`C=CCC1=C(C)C(COC(=O)C[C@H]2[C@@H](/C=C/Br)C2(C)C)CC1=O` (relative stereo): in assay [1], the LC95 is listed as 0.7054 mg/L (≈ 1.85 µM) and the LC50 is 0.44 µg/mL (≈ 1.15 µM). Also, the RatioLC50 in assay [2] was 2.4.
Consider `CC1(C)C(C=C(Cl)Cl)C1C(=O)OC(C#N)c1cccc(Oc2ccccc2)c1` (stereo not drawn) [ALPHA-CYPERMETHRIN], for which, in assay [1], the LC95 was found to be 0.0286 mg/L (≈ 0.0687 µM) and the LC50 was 0.0106 µg/mL (≈ 0.0255 µM). The RatioLC50 in assay [2] is 100.
`CC1(C)[C@H](C(=O)O[C@H](C#N)c2cccc(Oc3ccccc3)c2)[C@@H]1C=C(Br)Br` [DELTAMETHRIN]: in assay [1], the LC95 turned out to be 0.0033 mg/L (≈ 0.00653 µM) and the LC50 is 0.0012 µg/mL (≈ 0.00238 µM). Also, the LC50 in assay [3] was found to be 0.149 µg/mL (≈ 0.294 µM). Moreover, the RatioLC50 in assay [2] was 883.

For the origin of these results see ChEMBL document CHEMBL3045155, “Design, synthesis, and insecticidal activities of novel monohalovinylated pyrethroids” (2011).
